Here are results for five molecules from publication PMC5753398 (Journal of the American Chemical Society, 2017).

For assay [1], the system named is Shh-mediated Hedgehog signaling (Gli-controlled Firefly luciferase) in NIH3T3 cells. Kind of assay: Gli-reporter dual luciferase assay in Shh-N-stimulated NIH3T3 cells. It is filed as cell-based, mouse.
Assay [2] deals with Shh / Hedgehog pathway activation. To be noted: read-out: IC50, Shh inhibitory activity in vitro and in cells; similar cell-based assay; cited from earlier work.
Assay [3] has as its system GST-Shh, GST-Ihh, or GST-Dhh. Kind of assay: Competition assay for Hh analog selectivity. It is filed as binding, human. As to conditions: 10 μM robotnikinin + 400 nM FLAG-HL2-m5. The essentials: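 Competition format: PBS containing 10 μM competitor plus 400 nM FLAG-tagged macrocyclic peptide (recombinant, E. coli) added to wells coated with GST-Shh, GST-Ihh or GST-Dhh (E. coli BL21(DE3)-expressed, Ni-NTA purified). Wells then developed by HRP anti-FLAG antibody, o-phenylenediamine/urea peroxide substrate (pH 5.0) and A450. Relative affinity = (1 − % inhibition)GST-Hh/(1 − % inhibition)GST-Shh. Triplicate, mean and SD.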

A further assay relates to Shh/Patched interaction. As to conditions: read-out: IC50 for inhibition of the Shh/Patched interaction in vitro; ref 25a; cited from earlier work.

In the case of `CC1=C2C[C@H]3[C@@H](CC=C4C[C@@H](O)CC[C@@]43C)[C@@H]2CC[C@]12O[C@@H]1C[C@H](C)CN[C@H]1[C@H]2C` [cyclopamine], the “Inhibition of Shh-induced luminescence” value in assay [1] (10 μM, assay validation) is reported as “full inhibition”. Take `c1ccc2c(Oc3nc(Nc4ccc(N5CCOCC5)cc4)c4ncn(C5CCCCC5)c4n3)cccc2c1` [purmorphamine]: the “Effect on signaling pathway in HL2-m5-treated cells” value in assay [1] (5 μM purmorphamine added to cells treated with 10 μM HL2-m5) is “restored activation”. On to `O=C(C[C@@H]1C/C=C/CCC(=O)O[C@H](c2ccccc2)CNC1=O)NCc1ccc(Cl)cc1` [robotnikinin], for which, in assay [2], the IC50 was around 15 µM. Further, the “Affinity toward Ihh and Dhh relative to Shh” value in assay [3] was “significantly lower affinity”.

As to Ac-TLDDMEEMDGLSD-NH2 [L2-pep], the “Inhibitory activity in Gli-reporter assay” value in assay [1] (concentrations up to 30 μM, identical conditions) is on record as “no inhibitory activity”. Take “HHIP370–390: linear HHIP L2-derived peptide from the literature (GDGMITLDDMEEMDGLSDFTG; UniProt Q96QV1 370-390, looked up, fragment)”: in the assay with Shh/Patched interaction, the IC50 is 150 µM.
